Entries after “also recorded” stand apart in the source; their conditions may differ. Read-outs that look alike come from different tables or passages of the source.
Key:
[1] = pH 7.2; cited from earlier work
[2] = biological target: T1, D2 receptors on substantia nigra dopamine neurons (Mus musculus, UniProt P61168); type: cell-based
rat D2 receptors = conditions: cited from earlier work
human D2 receptors = conditions: cited from earlier work
D2 receptor = conditions: cited from earlier work
[3] = biological target: T1, D2 receptors on substantia nigra dopamine neurons; type: cell-based; conditions: CyHQ-sulpiride 5 μM, 1 s flash; quinpirole 300 nM or dopamine 1 μM
2-photon excitation = type: physicochemical; conditions: excitation at 740 nm, KMOPS buffer pH 7.2
Procedure, shortened: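 Two-photon uncaging of test compound in KMOPS buffer (100 mM KCl and 10 mM MOPS, brought to pH 7.2 with KOH), with excitation at 740 nm.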

[4] = 1PE photolysis at 365 and 405 nm; type: physicochemical; conditions: for Φu(365) quantum yield of photolysis / sensitivity (ε365Φu): 365 nm; for Φu(365) quantum yield of photolysis / Φu(405) quantum yield of photolysis: 0.1 mM in KMOPS buffer; for Φu(365) quantum yield of photolysis / sensitivity (ε365Φu) / Φu(405) quantum yield of photolysis / sensitivity (ε405Φu): pH 7.2; for sensitivity (ε365Φu) / sensitivity (ε405Φu): KMOPS buffer; for Φu(405) quantum yield of photolysis / sensitivity (ε405Φu): 405 nm; for yield of DA or sulpiride released (365 nm): photolysis at 365 nm; for yield of DA or sulpiride released (365 nm) / yield of DA or sulpiride released (405 nm): measured by HPLC, KMOPS pH 7.2; for yield of DA or sulpiride released (405 nm): photolysis at 405 nm
Procedure, shortened: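 Test compound at 0.1 mM in KMOPS buffer (100 mM KCl, 10 mM MOPS, adjusted to pH 7.2 with KOH), irradiated with one-photon light. Released dopamine quantified by HPLC to give chemical yield.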

[5] = Spontaneous hydrolysis in the dark, buffer, by HPLC; type: physicochemical; conditions: 100-μM solution in KMOPS buffer pH 7.2, HPLC
[6] = UV-vis spectra in KMOPS buffer pH 7.2; type: physicochemical; conditions: for ε365 / ε405: 0.1 mM in KMOPS buffer; for ε365: 365 nm; for ε405: 405 nm; for λmax: 0.1 mM solution in KMOPS buffer

T1 sequence (P61168 whole entry): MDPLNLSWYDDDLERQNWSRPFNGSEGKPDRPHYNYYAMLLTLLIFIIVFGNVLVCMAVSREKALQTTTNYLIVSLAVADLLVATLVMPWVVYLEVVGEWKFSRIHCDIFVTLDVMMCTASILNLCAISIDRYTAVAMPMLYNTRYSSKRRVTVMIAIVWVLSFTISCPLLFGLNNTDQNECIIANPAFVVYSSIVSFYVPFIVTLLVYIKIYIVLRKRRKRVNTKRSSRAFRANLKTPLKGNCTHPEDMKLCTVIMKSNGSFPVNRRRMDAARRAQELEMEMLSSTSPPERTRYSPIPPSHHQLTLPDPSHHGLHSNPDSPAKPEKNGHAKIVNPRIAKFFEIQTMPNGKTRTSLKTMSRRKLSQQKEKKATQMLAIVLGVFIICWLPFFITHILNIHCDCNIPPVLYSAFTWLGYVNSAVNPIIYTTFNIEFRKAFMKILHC

Compound | δu 2-photon uncaging action cross-section (2-photon excitation) | Φu(365) quantum yield of photolysis [4] | sensitivity (ε365Φu) [4] | Φu(405) quantum yield of photolysis [4] | sensitivity (ε405Φu) [4] | yield of DA or sulpiride released (365 nm) [4] | yield of DA or sulpiride released (405 nm) [4] | dark stability: no spontaneous hydrolysis in the dark observed within the time given [5] | ε365 [6] | ε405 [6] | λmax [6] | further results
COc1cc(C(Oc2ccc(CNC(=O)CCCC/C=C/C(C)C)cc2OC)C(=O)O)c([N+](=O)[O-])cc1OC (stereo not drawn) | – | – | – | – | – | – | – | – | – | – | – | decomposition in the dark in 24 h [1]: 1.7%
CCN1CCCC1CNC(=O)c1cc(S(N)(=O)=O)ccc1OC (stereo not drawn) [sulpiride] | – | – | – | – | – | – | – | – | – | – | – | effect on CyHQ-O-DA flash response ([2]; sulpiride 500 nM, CyHQ-O-DA 150 μM): all response was blocked; reversal of the dark current produced by CyHQ-O-DA ([2]; sulpiride 1 μM, CyHQ-O-DA 1 mM in the dark): unable to fully reverse the effect; Ki (rat D2 receptors): 6.9 nM; Ki (human D2 receptors): 9.4 nM
NCCc1ccc(O)c(O)c1 [dopamine] | – | – | – | – | – | – | – | – | – | – | – | rise time of current from 10 to 90% of the peak ([2]; iontophoretically applied dopamine (1 M, 10 ms 100 nA pulse)): 270 ms; rise time of current from 10 to 90% of the peak ([2]; synaptically released dopamine (IPSC, single stimulation)): 141 ms; koff (D2 receptor): 1.69 min^–1; time constant of decay τ of D2 current after CyHQ-sulpiride photolysis [3]: 307 ms
N#Cc1c(O)ccc2ccc(COc3ccc(CCN)cc3OCc3ccc4ccc(O)c(C#N)c4n3)nc12 [(CyHQ)2-O,O-DA, 2,2′-(((4-(2-Aminoethyl)-1,2-phenylene)bis(oxy))bis(methylene))bis(7-hydroxyquinoline-8-carbonitrile)] | 0.12 GM | 0.19 | 1044 | 0.19 | 61 | 16% | 15% | 100 h | 5480 M^–1 cm^–1 | 324 M^–1 cm^–1 | 364 nm | chemical yield of dopamine ([4]; range over 365 and 405 nm photolysis): 15–16%; photochemical quantum yield ([4]; wavelength not stated in the sentence (1PE)): 0.19
(8-Cyano-7-hydroxyquinolin-2-yl)methyl(3,4-dihydroxyphenethyl)carbamate [CyHQ-N-DA] | did not photolyze through 2PE; also recorded: n.p. ^c | 0.19 | 1283 | 0.20 | 50 | 60% | 49% | 24 h | 6700 M^–1 cm^–1 | 251 M^–1 cm^–1 | 364 nm | –
